Test results: ChEMBL document CHEMBL1144657, “Discovery of heterobicyclic templates for novel metabotropic glutamate receptor subtype 5 antagonists” (Bioorg Med Chem Lett, 2007)
pIC50, pKi: −log10 of the molar value. Calls of active or inactive are those of the source. The rule behind the calls is not given here.

What was measured:
Format in all cases: cell membranes
[1] = molecular target: Metabotropic glutamate receptor 5 (Rattus norvegicus, UniProt P31424); assay: Displacement of [3H]MPEP from mGluR5 in rat brain membrane
[2] = molecular target: Metabotropic glutamate receptor 5 (Rattus norvegicus) (UniProt P31424); assay: Displacement of [3H]MPEP from mGluR5 in rat brain membrane at 10 uM
How it was run: (§1)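 Binding was measured by the NIMH Psychoactive Drug Screening Program in rat brain membranes, with [3H]MPEP as the mGluR5 radioligand. Single-concentration screens are reported as percent inhibition of [3H]MPEP binding at 10 μM, and some compounds were also tested at 100 μM. For selected compounds, IC50 was determined using a previously published protocol.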

[3] = molecular target: Metabotropic glutamate receptor 5 (Rattus norvegicus) (UniProt P31424); assay: Displacement of [3H]MPEP from mGluR5 in rat brain membrane at 100 uM; how it was run: as §1

Chain of Metabotropic glutamate receptor 5 (Rattus norvegicus) (P31424 21-1203 limits assumed): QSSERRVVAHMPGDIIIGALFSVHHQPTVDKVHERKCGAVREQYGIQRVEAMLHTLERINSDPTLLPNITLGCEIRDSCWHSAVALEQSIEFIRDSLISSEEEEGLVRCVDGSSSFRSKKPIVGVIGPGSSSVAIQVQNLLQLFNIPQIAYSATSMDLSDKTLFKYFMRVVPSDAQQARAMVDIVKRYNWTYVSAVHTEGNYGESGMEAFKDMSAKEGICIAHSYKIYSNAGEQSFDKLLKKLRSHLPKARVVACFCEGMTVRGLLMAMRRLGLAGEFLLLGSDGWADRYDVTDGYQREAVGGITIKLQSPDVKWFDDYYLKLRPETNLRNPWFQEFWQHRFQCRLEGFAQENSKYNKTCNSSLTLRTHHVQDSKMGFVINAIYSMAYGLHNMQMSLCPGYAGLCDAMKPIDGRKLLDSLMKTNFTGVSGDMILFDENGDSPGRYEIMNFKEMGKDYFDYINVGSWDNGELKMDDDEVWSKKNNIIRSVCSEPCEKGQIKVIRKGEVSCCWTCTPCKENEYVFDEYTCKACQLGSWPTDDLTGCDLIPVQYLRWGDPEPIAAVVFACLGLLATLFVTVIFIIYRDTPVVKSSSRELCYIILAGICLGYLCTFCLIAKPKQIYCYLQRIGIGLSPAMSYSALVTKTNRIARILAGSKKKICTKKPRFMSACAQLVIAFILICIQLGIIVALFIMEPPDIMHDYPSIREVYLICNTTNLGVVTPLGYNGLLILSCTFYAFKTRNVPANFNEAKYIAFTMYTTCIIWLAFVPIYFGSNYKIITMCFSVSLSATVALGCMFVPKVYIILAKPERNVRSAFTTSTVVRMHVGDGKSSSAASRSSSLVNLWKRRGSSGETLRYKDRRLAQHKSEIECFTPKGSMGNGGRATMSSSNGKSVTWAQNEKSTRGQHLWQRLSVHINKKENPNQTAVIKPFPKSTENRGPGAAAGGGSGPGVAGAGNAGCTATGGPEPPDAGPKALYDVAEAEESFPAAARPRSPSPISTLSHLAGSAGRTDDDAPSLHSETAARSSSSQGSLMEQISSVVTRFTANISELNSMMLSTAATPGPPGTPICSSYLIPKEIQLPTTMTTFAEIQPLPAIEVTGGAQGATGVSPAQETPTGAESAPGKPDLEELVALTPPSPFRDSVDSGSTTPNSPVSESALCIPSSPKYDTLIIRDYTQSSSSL
Chain of Metabotropic glutamate receptor 5 (P31424 whole entry): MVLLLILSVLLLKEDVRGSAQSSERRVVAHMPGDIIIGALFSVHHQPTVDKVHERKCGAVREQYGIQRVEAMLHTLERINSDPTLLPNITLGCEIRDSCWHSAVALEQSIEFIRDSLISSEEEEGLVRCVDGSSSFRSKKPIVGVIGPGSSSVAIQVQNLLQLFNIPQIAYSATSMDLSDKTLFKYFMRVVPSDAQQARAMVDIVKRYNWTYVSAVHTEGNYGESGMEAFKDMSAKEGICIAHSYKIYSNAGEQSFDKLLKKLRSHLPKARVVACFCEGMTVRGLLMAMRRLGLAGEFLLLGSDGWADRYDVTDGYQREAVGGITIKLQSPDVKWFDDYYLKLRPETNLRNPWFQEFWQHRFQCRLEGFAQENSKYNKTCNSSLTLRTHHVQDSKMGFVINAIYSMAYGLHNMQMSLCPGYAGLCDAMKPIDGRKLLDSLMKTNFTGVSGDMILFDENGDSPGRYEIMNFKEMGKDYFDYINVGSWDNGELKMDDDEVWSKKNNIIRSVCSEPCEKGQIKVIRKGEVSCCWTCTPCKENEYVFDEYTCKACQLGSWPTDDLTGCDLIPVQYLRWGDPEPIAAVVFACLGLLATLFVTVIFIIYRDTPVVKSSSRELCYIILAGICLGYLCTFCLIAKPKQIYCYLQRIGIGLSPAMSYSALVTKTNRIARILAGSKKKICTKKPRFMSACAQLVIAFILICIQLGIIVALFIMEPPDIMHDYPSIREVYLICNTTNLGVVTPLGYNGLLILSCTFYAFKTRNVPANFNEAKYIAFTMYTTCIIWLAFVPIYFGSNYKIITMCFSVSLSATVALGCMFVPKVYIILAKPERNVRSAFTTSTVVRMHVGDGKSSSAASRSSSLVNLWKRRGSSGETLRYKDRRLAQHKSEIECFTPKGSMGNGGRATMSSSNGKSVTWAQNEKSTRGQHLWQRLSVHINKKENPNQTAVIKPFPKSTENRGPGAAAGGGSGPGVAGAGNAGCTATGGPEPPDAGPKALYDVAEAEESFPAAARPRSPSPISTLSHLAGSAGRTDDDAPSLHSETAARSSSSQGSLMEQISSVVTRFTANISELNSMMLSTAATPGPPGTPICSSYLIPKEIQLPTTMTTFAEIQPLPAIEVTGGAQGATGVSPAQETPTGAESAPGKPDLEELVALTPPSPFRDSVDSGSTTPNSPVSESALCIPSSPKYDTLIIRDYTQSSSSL

| Compound | pKi [1] | Activity [2] [%] | also measured |
| --- | --- | --- | --- |
| Cc1ccc2c(n1)nc(-c1ccccc1)n2Cc1ccccc1 | < 5.00 | – | – |
| Cc1ccc2ccc(-c3cccc(C#N)c3)cc2n1 | 6.96 | – | – |
| Cc1nc2cc(-c3cccc(Cl)c3)ccc2s1 | – | – | pIC50 [1]: 4.36 |
| Cc1ccc2nc(-c3ccccc3)n(C)c2n1 | – | < 1 | – |
| Cc1ccc2ccc(-c3ccccc3)cc2n1 | – | 50 | – |
| Cc1ccc(-c2ccc3ccc(C)nc3c2)nc1 | – | 9 | – |
| Cc1nc2nc(-c3ccccc3)sc2cc1-c1ccccc1 | – | – | pIC50 [1]: 4.48 |
| Cc1nc2nc(-c3ccccc3)sc2cc1Br | – | 1 | – |
| Cc1ccc2ccc(-c3ncccn3)cc2n1 | < 4.70 | – | – |
| Cc1ccc2nc(-c3ccccc3)n(CC3CC3)c2n1 | – | < 1 | – |
| Cc1nc2cc(-c3cccc(C#N)c3)ccc2s1 | 5.68 | – | – |
| Cc1nc2nc(-c3ccccc3)sc2cc1-c1cccc(C#N)c1 | – | 13 | – |
| Cc1cccc(-c2ccc3sc(C)nc3c2)n1 | – | 17 | – |
| Cc1nc2nc(-c3ccccc3)sc2cc1-c1cccs1 | < 5.00 | – | – |
| Cc1ccc2ccc(-c3cccs3)cc2n1 | – | < 1 | – |
| Cc1ccc2ccc(-c3cnccn3)cc2n1 | < 4.22 | – | – |

| Compound | pKi [1] | Activity [2] [%] | also measured |
| --- | --- | --- | --- |
| Cc1ccc2nc(-c3ccccc3)n(Cc3ccccc3)c2n1 | < 5.00 | – | – |
| Cc1nc2nc(-c3ccccc3)sc2cc1-c1ccc(F)cc1 | – | 3 | – |
| Cc1nc2cc(-c3ccc(F)cc3)ccc2s1 | – | – | Activity [3]: inactive |
| Cc1ccc2ccc(-c3ncc(F)cn3)cc2n1 | – | > 1 | – |
| COc1cccc(-c2ccc3sc(C)nc3c2)c1 | – | – | pIC50 [1]: 4.37 |
| COc1cc2sc(-c3ccccc3)nc2nc1C | – | < 1 | – |
| COc1cc(OC)nc(-c2ccc3ccc(C)nc3c2)n1 | 5.27 | – | – |
| Cc1nc2cc(-c3ccccc3)ccc2s1 | – | – | Activity [3]: inactive |
| Cc1ccc2sc(-c3ccccc3)nc2n1 | – | 16 | – |
| COc1ccnc(-c2ccc3sc(C)nc3c2)n1 | – | 39 | – |
| Cc1cc(C)nc(-c2ccc3ccc(C)nc3c2)n1 | 5.68 | – | – |
| Cc1nc2nc(-c3ccccc3)sc2cc1-c1cccc(Cl)c1 | – | 1 | – |
| Cc1nc2cc(-c3ncccn3)ccc2s1 | – | 29 | – |
| COc1ccnc(-c2ccc3ccc(C)nc3c2)n1 | 5.81 | – | – |
| Cc1ccc2ccc(-c3ccccn3)cc2n1 | – | 28 | – |
| Cc1ccc2[nH]c(-c3ccccc3)nc2n1 | < 5.00 | – | – |
